Results reported in ChEMBL document CHEMBL4257483, “Design, synthesis and bioactivities of phenithionate analogues or derivatives for anti-schistosomiasis” (Medchemcomm, 2018).
≈ marks a conversion by molar mass, not a printed value. Calls of active or inactive are those of the source. No cut-off for these calls is given here.

How the values were obtained:
Schistosoma japonicum [1] = assay: Antischistosomal activity against Schistosoma japonicum infected in mouse at 25 mg/kg/day, po treated for 5 days measured after day 2 post last dose by ELISA; format: functional, organism-based
Summary of the method: (§1)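 Male mice (20–22 g) infected via abdominal skin with 120–140 S. japonicum cercariae. From day 35 post-infection, dosed orally once daily for 5 days. Venous blood then clotted and centrifuged 15 min at 3500 rpm. Serum tested by triple dot ELISA and scored by spot colour: brown +++, yellow ++, slight yellow +, colourless –. DMSO blank.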

Schistosoma japonicum [2] = assay: Antischistosomal activity against Schistosoma japonicum infected in mouse at 50 mg/kg/day, po treated for 5 days measured after day 1 post last dose by ELISA; format: functional, organism-based; summary of the method: as §1
Schistosoma japonicum [3] = assay: Antischistosomal activity against Schistosoma japonicum infected in mouse at 25 mg/kg/day, po treated for 5 days measured after day 7 post last dose by ELISA; format: functional, organism-based; summary of the method: as §1
Schistosoma japonicum [4] = assay: Antischistosomal activity against Schistosoma japonicum imago derived from infected mouse assessed as reduction in imago viability after 72 hrs; format: functional, organism-based
Summary of the method: (§2)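 Worms perfused with cold heparinised HBSS from mice infected percutaneously with S. japonicum cercariae: larvae at 15 days post-infection (260–280 cercariae), adults at 35 days (120–140 cercariae). Five male and female worms per well in 10% calf serum RPMI 1640 with penicillin, streptomycin and amphotericin B. Preincubated 4 h at 37 °C, 5% CO2, then compounds added and viability recorded over 72 h. IC50 taken at 50% survival. DMSO blank.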

Schistosoma japonicum [5] = assay: Antischistosomal activity against Schistosoma japonicum infected in mouse at 50 mg/kg/day, po treated for 5 days measured after day 4 post last dose by ELISA; format: functional, organism-based; summary of the method: as §1
Schistosoma japonicum [6] = assay: Antischistosomal activity against Schistosoma japonicum infected in mouse at 50 mg/kg/day, po treated for 5 days measured after day 9 post last dose by ELISA; format: functional, organism-based; summary of the method: as §1
Schistosoma japonicum [7] = assay: Antischistosomal activity against Schistosoma japonicum infected in mouse at 50 mg/kg/day, po treated for 5 days measured after day 5 post last dose by ELISA; format: functional, organism-based; summary of the method: as §1
Schistosoma japonicum [8] = assay: Antischistosomal activity against Schistosoma japonicum infected in mouse at 25 mg/kg/day, po treated for 5 days measured after day 8 post last dose by ELISA; format: functional, organism-based; summary of the method: as §1
Schistosoma japonicum [9] = assay: Antischistosomal activity against Schistosoma japonicum infected in mouse at 50 mg/kg/day, po treated for 5 days measured after day 2 post last dose by ELISA; format: functional, organism-based; summary of the method: as §1
[10] = Lipid/water partition coefficient, log P of the compound; format: physicochemical
Schistosoma japonicum [11] = assay: Antischistosomal activity against Schistosoma japonicum imago derived from infected mouse at 20 ug/ml after 72 hrs; format: functional, organism-based; summary of the method: as §2
Schistosoma japonicum [12] = assay: Antischistosomal activity against Schistosoma japonicum infected in mouse at 25 mg/kg/day, po treated for 5 days measured after day 6 post last dose by ELISA; format: functional, organism-based; summary of the method: as §1
Schistosoma japonicum [13] = assay: Antischistosomal activity against Schistosoma japonicum infected in mouse at 50 mg/kg/day, po treated for 5 days measured after day 3 post last dose by ELISA; format: functional, organism-based; summary of the method: as §1
Schistosoma japonicum [14] = assay: Antischistosomal activity against Schistosoma japonicum infected in mouse at 50 mg/kg/day, po treated for 5 days measured after day 6 post last dose by ELISA; format: functional, organism-based; summary of the method: as §1
Schistosoma japonicum [15] = assay: Antischistosomal activity against Schistosoma japonicum infected in mouse at 25 mg/kg/day, po treated for 5 days measured after day 1 post last dose by ELISA; format: functional, organism-based; summary of the method: as §1
Schistosoma haematobium = assay: Antischistosomal activity against Schistosoma haematobium imago derived from infected mouse at 20 ug/ml after 72 hrs; format: functional, organism-based
Schistosoma japonicum [16] = assay: Antischistosomal activity against Schistosoma japonicum infected in mouse at 25 mg/kg/day, po treated for 5 days measured after day 9 post last dose by ELISA; format: functional, organism-based; summary of the method: as §1
Schistosoma japonicum [17] = assay: Antischistosomal activity against Schistosoma japonicum infected in mouse at 25 mg/kg/day, po treated for 5 days measured after day 4 post last dose by ELISA; format: functional, organism-based; summary of the method: as §1
[18] = Dissociation constant, pKa of the compound; format: physicochemical
Schistosoma japonicum [19] = assay: Antischistosomal activity against Schistosoma japonicum infected in mouse at 25 mg/kg/day, po treated for 5 days measured after day 5 post last dose by ELISA; format: functional, organism-based; summary of the method: as §1
Schistosoma japonicum [20] = assay: Antischistosomal activity against Schistosoma japonicum infected in mouse at 50 mg/kg/day, po treated for 5 days measured after day 7 post last dose by ELISA; format: functional, organism-based; summary of the method: as §1
Schistosoma japonicum [21] = assay: Antischistosomal activity against Schistosoma japonicum larva derived from infected mouse assessed as reduction in larva viability after 72 hrs; format: functional, organism-based; summary of the method: as §2
Schistosoma japonicum [22] = assay: Antischistosomal activity against Schistosoma japonicum infected in mouse at 50 mg/kg/day, po treated for 5 days measured after day 8 post last dose by ELISA; format: functional, organism-based; summary of the method: as §1
Schistosoma japonicum [23] = assay: Antischistosomal activity against Schistosoma japonicum infected in mouse at 25 mg/kg/day, po treated for 5 days measured after day 3 post last dose by ELISA; format: functional, organism-based; summary of the method: as §1
Schistosoma mansoni = assay: Antischistosomal activity against Schistosoma mansoni imago derived from infected mouse at 20 ug/ml after 72 hrs; format: functional, organism-based
[24] = Acute toxicity in po dosed mouse infected with Schistosoma japonicum treated for 5 days; format: organism-based; conditions: in vivo

SMILES	Activity (Schistosoma japonicum [1])	Activity (Schistosoma japonicum [2])	Activity (Schistosoma japonicum [3])	IC50 (Schistosoma japonicum [4])	Activity (Schistosoma japonicum [5])	Activity (Schistosoma japonicum [6])	Activity (Schistosoma japonicum [7])	Activity (Schistosoma japonicum [8])	Activity (Schistosoma japonicum [9])	logP [10]	Activity (Schistosoma japonicum [11])	Activity (Schistosoma japonicum [12])	Activity (Schistosoma japonicum [13])	Activity (Schistosoma japonicum [14])	Activity (Schistosoma japonicum [15])	Activity (Schistosoma haematobium)	Activity (Schistosoma japonicum [16])	Activity (Schistosoma japonicum [17])	pKa [18]	Activity (Schistosoma japonicum [19])	further results
Oc1ccc(OC(=S)Nc2ccc(Oc3ccc(C(F)(F)F)cc3)cc2)cc1	Active	Active	inactive	6.35 µg/mL (≈ 15.7 µM)	inactive	inactive	inactive	inactive	Active	6.11	Active	inactive	Active	inactive	Active	inactive	inactive	Active	9.23	Active	Activity (Schistosoma japonicum [20]): inactive; IC50 (Schistosoma japonicum [21]): 5.21 µg/mL (≈ 12.9 µM); Activity (Schistosoma japonicum [22]): inactive; Activity (Schistosoma japonicum [23]): Active; Activity (Schistosoma mansoni): inactive; LD50 at 120 h [24]: > 500 mg/kg
Oc1ccc(OC(=S)Nc2ccc(Nc3ccc(C(F)(F)F)cc3)cc2)cc1	Active	Active	inactive	6.68 µg/mL (≈ 16.5 µM)	inactive	inactive	inactive	inactive	Active	6.04	Active	inactive	Active	inactive	Active	inactive	inactive	Active	9.23	Active	Activity (Schistosoma japonicum [20]): inactive; IC50 (Schistosoma japonicum [21]): 5.43 µg/mL (≈ 13.4 µM); Activity (Schistosoma japonicum [22]): inactive; Activity (Schistosoma japonicum [23]): Active; Activity (Schistosoma mansoni): inactive; LD50 at 120 h [24]: > 500 mg/kg
O=[N+]([O-])c1ccc(Oc2ccc(NC(=S)Oc3ccc(O)cc3)cc2)cc1	Active	Active	Active	8.02 µg/mL (≈ 21 µM)	Active	inactive	Active	inactive	Active	5.01	Active	Active	Active	inactive	Active	inactive	inactive	Active	9.23	Active	Activity (Schistosoma japonicum [20]): inactive; IC50 (Schistosoma japonicum [21]): 6.38 µg/mL (≈ 16.7 µM); Activity (Schistosoma japonicum [22]): inactive; Activity (Schistosoma japonicum [23]): Active; Activity (Schistosoma mansoni): inactive; LD50 at 120 h [24]: 275 mg/kg
